Laboratory results taken from ChEMBL document CHEMBL2417407, “Regioselective synthesis of phenanthrenes and evaluation of their anti-oxidant based anti-inflammatory potential” (Eur J Med Chem, 2013).
Converted amounts (≈) assume the structure as drawn.

Tests used:
THP-1 [1] = assay: Cytotoxicity against human THP1 cells assessed as cell viability at 100 uM after 24 hrs by CCK-8 assay relative to untreated control; format: cell-based; conditions: thp-1, 24 h
In short: (§1)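 THP-1 cells were seeded at 2 × 10⁵ cells/well and exposed to compound in serum-free medium for 24 h at 37 °C under 5% CO2. CCK-8 reagent was then added for 2 h and absorbance was read at 450 nm. Relative viability was calculated as absorbance of treated cells divided by absorbance of untreated cells. Triplicates, two independent experiments.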

THP-1 [2] = assay: Antiinflammatory activity in human THP1 cells assessed as inhibition of LPS-stimulated TNF-alpha release at 10 uM incubated for 1 hr prior to LPS challenge measured after 24 hrs by sandwich ELISA relative to untreated control; format: functional
In short: (§2)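 THP-1 cells were grown in RPMI 1640 with 10% heat-inactivated FBS, 1% non-essential amino acids, 1% glutamine, penicillin and streptomycin at 37 °C under 5% CO2. They were seeded at 2 × 10⁵ cells/well and pretreated with compound for 1 h in serum-free medium. LPS (E. coli O55:B5, 250 ng/mL) was then added for 24 h at 37 °C. Supernatant TNF-α was measured by sandwich ELISA, with LPS-stimulated cells taken as 0% inhibition. Triplicates, two independent experiments.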

THP-1 [3] = assay: Cytotoxicity against human THP1 cells assessed as cell viability at 50 uM after 24 hrs by CCK-8 assay relative to untreated control; format: cell-based; conditions: thp-1, 24 h; in short: as §1
THP-1 [4] = assay: Antiinflammatory activity in human THP1 cells assessed as inhibition of LPS-stimulated TNF-alpha release incubated for 1 hr prior to LPS challenge measured after 24 hrs by sandwich ELISA; format: functional, cell-based; in short: as §2
THP-1 [5] = assay: Antiinflammatory activity in human THP1 cells assessed as inhibition of LPS-stimulated TNF-alpha release at 100 uM incubated for 1 hr prior to LPS challenge measured after 24 hrs by sandwich ELISA relative to untreated control; format: functional; in short: as §2
[6] = Antioxidant activity assessed as ABTS free radical scavenging activity after 1 min; format: functional
In short: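 ABTS radical cation was generated from 7 mM ABTS stock and 2.45 mM potassium persulfate (final) left 16 h in the dark at room temperature. Working solution (1.0 mL) was added to the compound in methanol, giving final 1–100 µg/mL. Absorbance at 734 nm was read after exactly 1 min. Percent scavenging was calculated from absorbances as in the DPPH assay.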

[7] = system: Radical scavenging activity; assay: Antioxidant activity assessed as DPPH free radical scavenging activity after 30 mins; format: functional
In short: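 Compound solution was mixed with 316 µM DPPH solution, giving final compound concentrations of 1, 5, 12.5, 25, 50 and 100 µg/mL. The mixture was shaken 1 min and incubated at 37 °C for 30 min. Absorbance was read at 517 nm and percent scavenging was calculated as [1 − (A1 − A2)/A0] × 100.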

THP-1 [8] = assay: Antiinflammatory activity in human THP1 cells assessed as inhibition of LPS-stimulated TNF-alpha release at 1 uM incubated for 1 hr prior to LPS challenge measured after 24 hrs by sandwich ELISA relative to untreated control; format: functional; in short: as §2
[9] = Antioxidant activity assessed as galvinoxyl free radical scavenging activity after 20 mins; format: functional
THP-1 [10] = assay: Cytotoxicity against human THP1 cells assessed as cell viability at 10 uM after 24 hrs by CCK-8 assay relative to untreated control; format: cell-based; conditions: thp-1, 24 h; in short: as §1
THP-1 [11] = assay: Antiinflammatory activity in human THP1 cells assessed as inhibition of LPS-stimulated TNF-alpha release at 50 uM incubated for 1 hr prior to LPS challenge measured after 24 hrs by sandwich ELISA relative to untreated control; format: functional; in short: as §2
THP-1 [12] = assay: Cytotoxicity against human THP1 cells assessed as cell viability at 1 uM after 24 hrs by CCK-8 assay relative to untreated control; format: cell-based; conditions: thp-1, 24 h; in short: as §1

Row | Structure (SMILES) | fold change (FC) (THP-1 [1]) | inhibition at 10 µM (THP-1 [2]) | fold change (FC) (THP-1 [3]) | inhibition (THP-1 [4]) | inhibition at 100 µM (THP-1 [5]) | IC50 [6] | IC50 [7] | inhibition at 1 µM (THP-1 [8]) | IC50 [9] | fold change (FC) (THP-1 [10]) | inhibition at 50 µM (THP-1 [11]) | fold change (FC) (THP-1 [12])
1 | COc1cc2ccc3cc(O)ccc3c2c(OC)c1O | 1 | 15.5% | 1.1 | Dose-dependent effect | 67.5% | 13.39 µg/mL (≈ 49.5 µM) | 11.18 µg/mL (≈ 41.4 µM) | 3.5% | 11.79 µg/mL (≈ 43.6 µM) | 1.3 | 34% | 1.4
2 | Cc1cc(C(C)(C)C)c(O)c(C(C)(C)C)c1 [BUTYLATED HYDROXYTOLUENE] |  |  |  |  |  | 36.11 µg/mL (≈ 164 µM) | 31.51 µg/mL (≈ 143 µM) |  | 43.7 µg/mL (≈ 198 µM) |  |  | 
3 | Oc1cc(O)c2c(c1)OC(c1ccc(O)c(O)c1)C(O)C2 (stereo unspecified) [CATECHIN] |  |  |  |  |  | 11.46 µg/mL (≈ 39.5 µM) | 15.6 µg/mL (≈ 53.7 µM) |  | 18.03 µg/mL (≈ 62.1 µM) |  |  | 
4 | COc1ccc2c(c1O)CCc1cc(O)cc(OC)c1-2 | 1 | 31% | 1.2 | Dose-dependent effect | 83% | 15.62 µg/mL (≈ 57.4 µM) | 32.5 µg/mL (≈ 119 µM) | 19.5% | 17.04 µg/mL (≈ 62.6 µM) | 1.3 | 70% | 1.3
5 | COc1cc(/C=C/C(=O)CC(=O)/C=C/c2ccc(O)c(OC)c2)ccc1O [CURCUMIN] | 0.5 | 38% | 0.9 | Dose-dependent effect | 102% | 28.3 µg/mL (≈ 76.8 µM) | 11.41 µg/mL (≈ 31 µM) | 1.5% | 17.03 µg/mL (≈ 46.2 µM) | 1.5 | 95.5% | 1.8
6 | c1ccc2c(c1)ccc1ccccc12 [PHENANTHRENE] | 1.1 | 0% | 1.2 |  | 8.5% | > 100 µg/mL | > 100 µg/mL | 0% | > 100 µg/mL | 1.3 | 6% | 1.4
7 | COc1cc2c(c(OC)c1O)-c1ccc(O)cc1CC2 [FLAVANTHRIDIN] | 1.2 | 17.5% | 1.3 | Dose-dependent effect | 64% | 11.72 µg/mL (≈ 43 µM) | 10.28 µg/mL (≈ 37.8 µM) | 8% | 11.66 µg/mL (≈ 42.8 µM) | 1.4 | 47% | 1.4
8 | COc1cc(O)c2c(c1)CCc1c-2ccc(OC)c1O | 1.1 | 30% | 1.2 | Dose-dependent effect | 94% | 16.98 µg/mL (≈ 62.4 µM) | 27.8 µg/mL (≈ 102 µM) | 9% | 17.97 µg/mL (≈ 66 µM) | 1.4 | 79% | 1.5
9 | c1ccc2c(c1)CCc1ccccc1-2 | 1.2 | 0% | 1.3 |  | 14.5% | > 100 µg/mL | > 100 µg/mL | 0% | > 100 µg/mL | 1.5 | 5% | 1.6
10 | O=C1O[C@H]([C@@H](O)CO)C(O)=C1O [ASCORBIC ACID] |  |  |  |  |  | 29.17 µg/mL (≈ 166 µM) | 15.12 µg/mL (≈ 85.8 µM) |  | 5.23 µg/mL (≈ 29.7 µM) |  |  | 
